Measured values gathered from unrelated publications.
Medium: plasma

SMILES	system	conditions	quantity	value
CN(C(=O)n1cnc(-c2ccc[n+]([O-])c2)c1)C1CCCCC1	male cynomolgus monkey	oral, 0.3 mg/kg	half-life	2.2 h
CCc1cc(C(=O)NC)c2nccc(N3CCc4c(cc(Cn5ccnc5)cc4-c4cn(C)nc4C(F)(F)F)C3=O)c2c1	male Sprague-Dawley rat	oral, 50 mg/kg	Cmax	18400 ng/mL
COc1cc2c3c(n(CCCN4CCOCC4)c(=O)c2cc1OC)-c1cc2c(cc1C3=O)OCO2	male Fischer 344 rat	intravenous, 12 mg/m², single dose	Cmax	406 ng/mL
CCCC[C@@H]1NC(=O)[C@H](Cc2ccc(O)cc2)NC(=O)[C@@H]2CCCN2C(=O)[C@H](CC(=O)O)NC(=O)[C@H](C)NC(=O)[C@H](Cc2ccccc2)NC(=O)[C@@H]2CSCCC(=O)N3CN(CN(C3)C(=O)CCSC[C@@H](C(=O)N[C@@H](C)C(N)=O)NC1=O)C(=O)CCSC[C@H](NC(C)=O)C(=O)N[C@@H](CC(C)(C)C)C(=O)N1CCC[C@H]1C(=O)N[C@@H](CCC(=O)O)C(=O)N[C@H](CCCCNC(=O)CCc1cn(CCOCCOCCOCCOCCOCCC(=O)N[C@H]3CSCCC(=O)N4CN5CN(C4)C(=O)CCSC[C@H](NC(=O)[C@@H](CC(=O)O)NC(=O)[C@H](Cc4cccc6ccccc46)NC(=O)[C@@H]4CCCN4C3=O)C(=O)N[C@@H](CCSC)C(=O)N[C@@H](CCCCNC(=N)N)C(=O)N[C@@H](CC(=O)O)C(=O)N[C@@H](Cc3c[nH]c4ccccc34)C(=O)N[C@@H](CO)C(=O)N[C@@H]([C@@H](C)O)C(=O)N3CCC[C@H]3C(=O)N3C[C@H](O)C[C@H]3C(=O)N[C@@H](Cc3c[nH]c4ccccc34)C(=O)N[C@H](C(N)=O)CSCCC5=O)nn1)C(=O)N1CCC[C@H]1C(=O)N[C@@H](Cc1ccc(O)cc1)C(=O)N2	cynomolgus monkey	intravenous, 1 mg/kg, infusion	half-life	0.5 h
CCN(CC)C(=O)[C@@]1(c2ccccc2)C[C@H]1CN	male cynomolgus monkey	oral, 30 mg/kg	half-life	6.3 h
CCOC(=O)[C@@]12C[C@@H]1[C@@H](n1ccc3c(NC)nc(C#Cc4ccc(Cl)s4)nc31)[C@H](O)[C@@H]2O	male Sprague-Dawley rat	oral, 1 mg/kg	Cmax	9.97 ng/mL
C=CC(=O)N1CC2CC(n3nc(-c4ccc(C(=O)Nc5ccccn5)cc4)c4c(N)ncnc43)CC2C1 (centres unmarked)	male Wistar rat	oral, 30 mg/kg	Cmax	1260 ng/mL
CC(C)(O)c1cn(-c2ccc(-c3cc(F)c(CO)c(S(C)(=O)=O)c3)cc2F)c(C(C)(C)c2c(Cl)cccc2Cl)n1	male cynomolgus monkey	intravenous, 1 mg/kg, single dose	half-life	10 to 12 h
